One test relates to LoVo/Dx (Homo sapiens). Description: cells.
Test [1] has as its system LoVo. Description: In vitro cytotoxicity on human colon adenocarcinoma (LoVo ) tumor cell line. In kind it is functional, cell-based.
Test [2] concerns MX1. Description: In vivo antitumor activity was measured on MX-1 human mammary carcinoma cells. TWI%=tumor weight inhibition. Optimal dose 130 mg/kg/day. In kind it is functional.
In test [3] the test system is P388. Description: In vivo antitumor activity was measured on systemic P388 murine leukemia cells. Optimal dose 120 mg/kg/day. In kind it is functional, Mus musculus. Put shortly:
(§1)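 CD2F1 male mice given 10⁶ P388 leukemia cells iv (day 0); drug given iv on days 1, 4 and 7. Survival expressed as T/C% = median survival time of treated / median survival of controls × 100, reported at optimal dose (mg/kg/day) or maximum tested dose.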

For test [4], the system named is LoVo. Description: Resistance index measured as the ratio of IC50 of LoVo/Dx cell line to that of LoVo cell line. It is filed as functional, Homo sapiens.
The subject of test [5] is P388. Kind of test: In vivo antitumor activity was measured on systemic P388 murine leukemia cells. Optimal dose 90 mg/kg/day. It is filed as functional, Mus musculus. Put shortly:
as §1

Test [6] relates to MX1. Kind of test: In vivo antitumor activity was measured on MX-1 human mammary carcinoma cells. TWI%=tumor weight inhibition. Optimal dose 120 mg/kg/day. It is filed as functional.
For test [7], the system named is MX1. Kind of test: In vivo antitumor activity was measured on MX-1 human mammary carcinoma cells. TWI%=tumor weight inhibition. Optimal dose 24 mg/kg/day. It is filed as functional.
For test [8], the system named is P388. Kind of test: In vivo antitumor activity was measured on systemic P388 murine leukemia cells. Maximum tested dose 3 mg/kg/day. It is filed as functional, Mus musculus. Put shortly:
as §1

For test [9], the system named is P388. Description: In vivo antitumor activity was measured on systemic P388 murine leukemia cells. Optimal dose 40 mg/kg/day. In kind it is functional, Mus musculus. The note with it: in the assay text read “6 mg/kg/day” for “40 mg/kg/day”. Summed up: as §1
Test [10] concerns P388. Kind of test: In vivo antitumor activity was measured on systemic P388 murine leukemia cells. Optimal dose 1.5 mg/kg/day. In kind it is functional, Mus musculus. Summed up: as §1
The test system of test [11] is P388. Description: In vivo antitumor activity was measured on systemic P388 murine leukemia cells. Optimal dose 7.5 mg/kg/day. It is filed as functional, Mus musculus. Put shortly: as §1
The test system of test [12] is MX1. Kind of test: In vivo antitumor activity was measured on MX-1 human mammary carcinoma cells. TWI%=tumor weight inhibition. Optimal dose 10 mg/kg/day. In kind it is functional.
The test system of test [13] is MX1. Kind of test: In vivo antitumor activity was measured on MX-1 human mammary carcinoma cells. TWI%=tumor weight inhibition. Optimal dose 11 mg/kg/day. It is filed as functional.
Test [14] relates to P388. Kind of test: In vivo antitumor activity was measured on systemic P388 murine leukemia cells. Optimal dose 9 mg/kg/day. It is filed as functional, Mus musculus. Put shortly:
as §1

In test [15] the test system is P388. Kind of test: In vivo antitumor activity was measured on systemic P388 murine leukemia cells. Optimal dose 2 mg/kg/day. It is filed as functional, Mus musculus. Put shortly:
as §1

Test [16] concerns MX1. Kind of test: In vivo antitumor activity was measured on MX-1 human mammary carcinoma cells. TWI%=tumor weight inhibition. Optimal dose 4.5 mg/kg/day. In kind it is functional.
For test [17], the system named is MX1. Kind of test: Antitumor activity was measured on MX-1 human mammary carcinoma cells. TWI%=tumor weight inhibition. Optimal dose at 13.5 mg/kg/day. In kind it is functional.
Test [18] relates to P388. Description: In vivo antitumor activity was measured on systemic P388 murine leukemia cells. Optimal dose at 13.5 mg/kg/day. It is filed as functional, Mus musculus. Put shortly: as §1
Test [19] has as its system MX1. Kind of test: Antitumor activity was measured on MX-1 human mammary carcinoma cells. TWI%=tumor weight inhibition. Optimal dose at 7.5 mg/kg/day. It is filed as functional.
Test [20] deals with P388. Kind of test: In vivo antitumor activity was measured on systemic P388 murine leukemia cells. Optimal dose at 7.5 mg/kg/day. It is filed as functional, Mus musculus. Summed up: as §1

In brackets after ≈: the same amount, converted by molar mass.

A word on the IC50: it is the point on the concentration scale where inhibition reaches its midpoint. Higher therefore signals weaker potency. One may read the T/C as the result in the treated group divided by that in the control group, in per cent. `O=C1c2ccncc2-c2nn(CCNCCO)c3ccc(NCCN(CCO)CCO)c1c23`: the half-maximal inhibitory concentration (IC50) in the test with LoVo/Dx (Homo sapiens) and with LoVo [1] was more than 100 µg/mL throughout. This compound also had a TWI with MX1 [2] of 45%. The same compound registered a T/C with P388 [3] of 111%.

Consider `O=C1c2ccncc2-c2nn(CCNCCO)c3ccc(NCCO)c1c23`, for which the RI in the test with LoVo [4] is on record as more than 1.9. Also, in the test on P388 [5], the T/C stood at 113%. Besides, the IC50 was more than 100 µg/mL in the test on LoVo/Dx (Homo sapiens) and 53.1 µg/mL (≈ 145 µM) in the test on LoVo [1]. Moreover, in the test with MX1 [6], the TWI amounted to 49%.

Take `CN(C)CCn1nc2c3c(c(NCCN4CCCCC4)ccc31)C(=O)c1ccncc1-2`: in the test on LoVo [4], the RI worked out at 1.1. The compound further yielded a TWI in the test with MX1 [7] of 6%. The IC50 in the test with LoVo/Dx (Homo sapiens) amounted to 0.39 µg/mL (≈ 0.932 µM); in the test on LoVo [1], 0.35 µg/mL (≈ 0.836 µM). In the test on P388 [8], this compound had a T/C of 113%.

`CNCCn1nc2c3c(c(NCCNCCO)ccc31)C(=O)c1ccncc1-2`: the RI in the test on LoVo [4] worked out at 109. The compound also had a T/C in the test on P388 [9] of 181%. In addition, the figures for the half-maximal inhibitory concentration (IC50) in the test on LoVo/Dx (Homo sapiens) and in the test on LoVo [1] were 31.6 µg/mL (≈ 83.1 µM) and 0.29 µg/mL (≈ 0.762 µM), respectively.

For the compound `CNCCNc1ccc2c3c(nn2CCNC)-c2cnccc2C(=O)c13`, the RI with LoVo [4] came out at 78. The IC50 in the test on LoVo/Dx (Homo sapiens) is 3.14 µg/mL (≈ 8.96 µM); in the test on LoVo [1] it was 0.04 µg/mL (≈ 0.114 µM). In the test with P388 [10], this compound returned a T/C of 167%.

Consider `CN(C)CCCn1nc2c3c(c(NCCNCCO)ccc31)C(=O)c1ccncc1-2`, for which the RI in the test on LoVo [4] is on record as 300. Besides, the IC50 in the test with LoVo/Dx (Homo sapiens) turned out to be 90 µg/mL (≈ 220 µM); in the test on LoVo [1], 0.3 µg/mL (≈ 0.734 µM). The same compound returned a T/C in the test with P388 [11] of 166%. This compound also had a TWI with MX1 [12] of 98%.

Turning to `CN(C)CCNc1ccc2c3c(nn2CCN)-c2cnccc2C(=O)c13`, the RI in the test with LoVo [4] turned out to be 53. Besides, the IC50 worked out at 15.9 µg/mL (≈ 45.4 µM) in the test with LoVo/Dx (Homo sapiens) and 0.3 µg/mL (≈ 0.856 µM) in the test on LoVo [1]. This compound also returned a TWI with MX1 [13] of 80%. For the same compound, the T/C in the test on P388 [14] was found to be 231%.

In the test on P388 [15], `CN(C)CCn1nc2c3c(c(NCCN)ccc31)C(=O)c1ccncc1-2` registered a T/C of 213%. Moreover, the RI in the test on LoVo [4] is reported as 27. For the same compound, the half-inhibitory concentration (IC50) in the test with LoVo/Dx (Homo sapiens) was 4.3 µg/mL (≈ 12.3 µM); in the test with LoVo [1] it was 0.16 µg/mL (≈ 0.457 µM). The same compound returned a TWI in the test with MX1 [16] of 87%.

As to `Cl.Cl.O=C1c2c(O)cccc2-c2nn(CCNCCO)c3ccc(NCCNCCO)c1c23`, the RI in the test on LoVo [4] amounted to 840. The IC50 with LoVo/Dx (Homo sapiens) is 44.5 µg/mL; with LoVo [1] it was 0.053 µg/mL. For the same compound, in the test with MX1 [17], the TWI came out at 95%. The same compound came in with a T/C with P388 [18] of 147%.

For the compound `COc1cccc2c1C(=O)c1c(O)c3c(c(O)c1C2=O)C[C@@](O)(C(=O)CO)C[C@@H]3O[C@H]1C[C@H](N)[C@H](O)[C@H](C)O1` [DOXORUBICIN], the RI in the test on LoVo [4] is 91.3. Also, the IC50 in the test with LoVo/Dx (Homo sapiens) came to 53 µg/mL (≈ 97.5 µM); in the test on LoVo [1] it was 0.58 µg/mL (≈ 1.07 µM). Besides, the TWI with MX1 [19] was determined as 64%. The compound also showed a T/C in the test with P388 [20] of 200%.
